Assay outcomes (PubChem)
L major viab: Leishmania major promastigote growth inhibition, primary screen; Leishmania major promastigotes, resazurin fluorescence viability; inhibition, % at 10 µM; 200,000 tested, 9% active; in the data active means inhibition above about 50%;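 further: promastigotes grown with compound for 44 hours at 28 °C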
ABCG2 inh: ABCG2 efflux pump inhibitors, primary screen, multiplex with ABCB1, IgMXP3 cells, flow cytometry; inhibition, % at 6.6 µM; Broad substrate specificity ATP-binding cassette transporter ABCG2 (Homo sapiens), Q9UNQ0; JC-1 efflux; 190,000 tested, 0.1% active;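 active means inhibition above 80%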;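 further: 0% = DMSO and 100% = nicardipine control wells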
Target sequence (Q9UNQ0 whole entry, looked up): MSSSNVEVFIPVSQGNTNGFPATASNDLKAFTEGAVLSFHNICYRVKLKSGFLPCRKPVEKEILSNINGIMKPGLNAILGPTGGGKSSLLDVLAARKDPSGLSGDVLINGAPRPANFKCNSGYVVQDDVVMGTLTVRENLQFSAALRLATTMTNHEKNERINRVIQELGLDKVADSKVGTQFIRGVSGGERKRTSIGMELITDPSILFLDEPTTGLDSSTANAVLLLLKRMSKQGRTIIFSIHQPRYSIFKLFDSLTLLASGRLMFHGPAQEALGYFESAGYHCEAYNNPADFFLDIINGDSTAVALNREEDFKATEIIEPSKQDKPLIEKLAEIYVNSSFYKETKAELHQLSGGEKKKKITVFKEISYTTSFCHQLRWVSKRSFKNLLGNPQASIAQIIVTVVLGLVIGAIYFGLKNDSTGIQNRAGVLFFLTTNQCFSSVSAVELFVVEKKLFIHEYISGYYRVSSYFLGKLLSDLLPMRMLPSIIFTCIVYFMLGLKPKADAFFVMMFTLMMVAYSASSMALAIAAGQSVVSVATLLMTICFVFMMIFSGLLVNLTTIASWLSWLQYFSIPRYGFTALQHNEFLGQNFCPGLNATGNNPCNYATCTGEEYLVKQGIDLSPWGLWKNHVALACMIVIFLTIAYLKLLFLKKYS
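Test system: IgMXP3 cells (ABCG2) mixed with DDAO far-red-labelled CCRF-Adr cells (ABCB1). Reagent: JC-1 transporter substrate. Compound dosing: single test compound dose, 6.6 µM final. Times: 10 min compound exposure, 25 °C. Detection: flow cytometry of retained JC-1 fluorescence. Read-out basis: efflux inhibition in percent versus controls. Controls: nicardipine and DMSO wells.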
RAM inhibit: inhibitors of the yeast RAM network, primary screen, dse1pr::URA3 reporter, 5-FOA selection; S. cerevisiae dse1pr::URA3 reporter, 5-FOA growth OD615, 2 d; analog-sensitive cbk1-as2 kinase mutant strain; inhibition, % at 50 µM; 190,000 tested, 1.8% active; AID 868, 2007;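 active means inhibition above a set limit, 3 SD over mean compound inhibition, cut at about 8.4% in these data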;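 further: 0% = DMSO-only wells with no growth and 100% = 10 µM 1-NA-PP1 full growth; inhibition rescues growth on 5-FOA so higher OD means more RAM inhibition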
WT yeast gro inh: growth inhibition of WT strain, primary screen, mitochondrial fusion inhibitor project, WT and mutant strains, chemical genetic. mitochondrial fusion phenotypic screen. inhibition, % at 10 µM. 190,000 tested, 2.1% active. AID 1362, 2008; in the data active means inhibition above about 58%; tested in S. cerevisiae
ABCB1 block: ABCB1 efflux pump inhibitors, primary screen, cell-based, multiplex, flow cytometry, ABCG2 counter-screen; CCRF-Adr cells, JC-1 efflux; 190,000 tested, 0.067% active; ATP-dependent translocase ABCB1 (Homo sapiens), P08183; inhibition, % at 6.6 µM; in the data active means inhibition above about 40%;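 further: 0% = vehicle and 100% = reference inhibitor; higher value means more JC-1 retained so stronger ABCB1 efflux block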
Active calls of the source: *. An excerpt weighted towards active compounds, which were near 12% of everything screened.

O=C(/C=C/c1ccccc1)NNC(=O)c1cccc(Cl)c1 was read as L major viab -5, ABCG2 inh 6, RAM inhibit 5, WT yeast gro inh 0 and ABCB1 block 1.
Cc1cc2c3c(c1)C1(C(=O)N3C(C)(C)CC2C)C(C#N)=C(N)Oc2cc(O)ccc21 (centres undefined) was read as L major viab 100*, ABCG2 inh -1, RAM inhibit 3, WT yeast gro inh 7 and ABCB1 block 0.
For COc1cc(CNC(C)(C)CO)ccc1OCC(=O)Nc1ccc(Br)cc1 the results were L major viab 101*, ABCG2 inh 1, RAM inhibit 0, WT yeast gro inh 12 and ABCB1 block 0.
O=C(Nc1cc(Cl)ccc1Oc1ccccc1)c1ccc(F)cc1 was read as L major viab 0, ABCG2 inh 16, RAM inhibit 7, WT yeast gro inh 66* and ABCB1 block 1.
`O=C(N/N=C/c1cccc(O)c1)c1ccc(COc2ccccc2Br)cc1` gave L major viab 0, ABCG2 inh -4, RAM inhibit 0, WT yeast gro inh 80* and ABCB1 block -1.
Screening CCCn1c(SCC(=O)Nc2ccccc2-c2ccccc2)nnc1-c1ccoc1C returned L major viab 18, ABCG2 inh 33, RAM inhibit 0, WT yeast gro inh 26 and ABCB1 block 39.
Screening COc1ccc(NC(=O)C2CCN(S(=O)(=O)c3ccc(Br)s3)CC2)cc1OC returned L major viab -2, ABCG2 inh 4, RAM inhibit 10*, WT yeast gro inh -3 and ABCB1 block 0.
For CCCCNC1=CC(=O)C(=O)c2ccccc21 the results were L major viab 100*, ABCG2 inh 1, RAM inhibit 0, WT yeast gro inh 2 and ABCB1 block 0.
Cc1ccc(NC(=O)/C(=C/c2cccc(Br)c2)NC(=O)c2ccco2)cc1 was read as L major viab 90*, ABCG2 inh 23, RAM inhibit 4, WT yeast gro inh 20 and ABCB1 block 0.
`N/C(Cc1cccc2ccccc12)=N\OC(=O)Cc1cccs1` gave L major viab -6, ABCG2 inh 0, RAM inhibit 1, WT yeast gro inh 16 and ABCB1 block 1.
Screening O=[N+]([O-])c1ccc(N/N=C2/CCCCC2c2ccccn2)cc1 (centres undefined) returned L major viab 98*, ABCG2 inh 20, RAM inhibit -1, WT yeast gro inh 74* and ABCB1 block 4.
Cc1ccc(C(O)CN2C3=NCCN3c3ccccc32)cc1 (centres undefined) was read as L major viab 96*, ABCG2 inh 2, RAM inhibit -2, WT yeast gro inh -6 and ABCB1 block 0.
CC(/C=C/c1ccccc1)=N/NC(=O)CCC(=O)Nc1ccccc1C was read as L major viab -6, ABCG2 inh 5, RAM inhibit 2, WT yeast gro inh -10 and ABCB1 block 1.
For CCOC(=O)C(CCCCCOc1ccccc1[N+](=O)[O-])C(=O)OCC the results were L major viab 22, ABCG2 inh 10, RAM inhibit 3, WT yeast gro inh 3 and ABCB1 block 1.
Cc1ccc(S(=O)(=O)N2c3ccccc3-c3c(ssc3=S)C2(C)C)cc1 was read as L major viab 99*, ABCG2 inh 5, RAM inhibit 4, WT yeast gro inh 34 and ABCB1 block 0.
For CCCN(CC(=O)Nc1ccccc1Br)CC(=O)Nc1ccc(F)c(F)c1F the results were L major viab 9, ABCG2 inh 26, RAM inhibit 1, WT yeast gro inh 3 and ABCB1 block 2.
Screening O=C(CCNC(=O)c1ccco1)Nc1ccc(Cl)cc1 returned L major viab 4, ABCG2 inh 10, RAM inhibit 2, WT yeast gro inh 2 and ABCB1 block 0.
Screening O=C(CSc1nnc(CCc2ccccc2)n1-c1ccc(Cl)cc1)c1ccccc1 returned L major viab 14, ABCG2 inh 4, RAM inhibit 6, WT yeast gro inh 67* and ABCB1 block 2.
